The test system of experiment [1] is Candida albicans. The experiment is described as follows: Antifungal activity against Candida albicans. It is filed as functional, organism-based.
Experiment [2] relates to BC1. In words: Cytotoxicity against human BC1 cells. It is filed as functional, cell-based.
The test system of experiment [3] is KB. In words: Cytotoxicity against human KB cells. In kind it is functional, cell-based.
The subject of experiment [4] is NCI-H187. The experiment is described as follows: Cytotoxicity against human NCI-H187 cells. In kind it is functional, cell-based.
Experiment [5] has as its system Plasmodium falciparum. The experiment is described as follows: Antimalarial activity against Plasmodium falciparum. In kind it is functional, organism-based.
Experiment [6] has as its system Mycobacterium tuberculosis. The experiment is described as follows: Antimycobacterial activity against Mycobacterium tuberculosis H37Ra by microplate alamar blue assay. It is filed as functional. The essentials:
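Whole-cell microplate Alamar Blue test of M. tuberculosis H37Ra, read out as MIC in µg/mL. Isoniazid and kanamycin sulfate served as reference drugs.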
For orientation: The colour change of resazurin is a common sign of viable cells or microbes.

This is an account of results in ChEMBL document CHEMBL1212940, “Polyacetylenes from the roots of Polyalthia debilis” (2010).

Values after ≈ are worked out from the molar mass of the structure shown. Active and inactive are the calls of the source.

Regarding `C=CCC/C=C\C#CC#CCCCCCCCCCC[C@H]1C[C@@H](CO)OC1=O`, the result in experiment [1], in experiment [2], in experiment [3], in experiment [4] and in experiment [5] was inactive.

In general, MIC refers to the smallest concentration in the dilution series that meets the test's criterion for growth inhibition. Read a low MIC as greater potency. For `CCCCC[C@H](O)C#CC#CCCCCCCCCCC[C@H]1C[C@@H](CO)OC1=O` [DEBILISONE B], the MIC in experiment [6] worked out at 25 µg/mL (≈ 61.8 µM). Also, the outcome in experiment [1], in experiment [2], in experiment [3], in experiment [4] and in experiment [5] was inactive.

As to `C=CCCCCCCC#CCCCCCCCCCC[C@@H]1C[C@@H](CO)OC1=O`, the result in experiment [1], in experiment [2], in experiment [3], in experiment [4] and in experiment [5] was inactive.

In experiment [6], `C=CCC/C=C/C#CC#CCCCCCCCCCC[C@H]1C[C@@H](CO)OC1=O` [DEBILISONE E] yielded a minimum inhibitory concentration (MIC) of 25 µg/mL (≈ 65 µM). Besides, the result in experiment [1], in experiment [2], in experiment [3], in experiment [4] and in experiment [5] was inactive.

Turning to `CCCC/C=C/C#CC#CCCCCCCCCCC[C@H]1C[C@@H](CO)OC1=O` [DEBILISONE C], the MIC in experiment [6] amounted to 12.5 µg/mL (≈ 32.3 µM). Moreover, the outcome in experiment [1], in experiment [2], in experiment [3], in experiment [4] and in experiment [5] was inactive.

Regarding `CCCCCCC#CC#CCCCCCCCCCC[C@H]1C[C@@H](CO)OC1=O`, the result in experiment [1], in experiment [2], in experiment [3], in experiment [4] and in experiment [5] was inactive.

In the case of `C=CCCCCCCC#CCCCC[C@@H]1C[C@@H](CO)OC1=O`, the result in experiment [1], in experiment [2], in experiment [3], in experiment [4] and in experiment [5] was inactive.

For `CCCC/C=C\C#CC#CCCCCCCCCCCCC[C@H]1C[C@@H](CO)OC1=O`, the result in experiment [1], in experiment [2], in experiment [3], in experiment [4] and in experiment [5] was inactive.
